Source: article PMC6139428 (Molecular Nutrition & Food Research, 2017)
Entries after “also recorded” stand apart in the source; their conditions may differ.

Legend:
[1] = Nutrikinetics of isoflavone metabolites in serum after oral boiled soybean; assay type: in vivo, mice (C57BL/6); settings: for serum concentration, CGJ‐treated compared with BS‐treated / bioavailability, CGJ‐treated compared to BS‐treated (unfermented soybean): OVX mice; for serum concentration, CGJ‐treated compared with BS‐treated: relative peak area; for concentration based on area‐under‐the‐curve analysis: all groups; for AUC, CGJ treatment versus BS treatment: sham group; for AUC(0–24h), CGJ administered versus BS administered: OVX groups; for bioavailability, CGJ‐treated compared to BS‐treated (unfermented soybean): abstract does not name the group; for detection in pooled serum samples: pooled serum of sham and OVX groups after BS or CGJ, UPLC–QTOF‐MS
MC3T3‐E1 cells [2] = test: Alkaline phosphatase; assay type: cell-based; settings: for ALP activity: 0.1–0 5 μ M, 6 days differentiation; for osteoblastogenesis: abstract summary
Procedure, shortened: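 MC3T3‐E1 subclone 4 cells were kept in αMEM without L‐ascorbic acid and seeded at 2 × 10^4 cells/well. Differentiation was induced with 50 μg mL–1 L‐ascorbic acid and 10 mM β‐glycerophosphate plus test compound for 6 days. Cells were PBS‐washed and lysed in 0.2% Triton X‐100, and ALP was read with a pNPP kit. Means ± SD, n = 3, three independent experiments, tested against the control group.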

MC3T3‐E1 cells [3] = test: Mineralization assay; assay type: cell-based; settings: 21‐day incubation
Procedure, shortened: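 MC3T3‐E1 cells were differentiated with test compound and incubated 21 days. Cells were washed, fixed in 4% formalin and stained with 2% Alizarin Red S. Bound stain was solubilized in 10% […] in 10 mM sodium phosphate and absorbance read at 562 nm. Means ± SD, n = 3, three independent experiments, tested against the control group.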

RAW 264.7 cells = test: RANKL‐induced bone resorption activity; assay type: cell-based; settings: abstract summary
Procedure, shortened: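 RAW 264.7 macrophages were grown in DMEM and seeded. Medium was replaced with RANKL‐containing differentiation medium plus test compound, then held 5 days without medium change. Bone resorption activity was measured with a commercial bone resorption assay kit. Means ± SD, n = 3, three independent experiments, tested against the control group.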

| Compound | serum concentration, CGJ‐treated compared with BS‐treated [1] | concentration based on area‐under‐the‐curve analysis [1] | detection in pooled serum samples [1] | ALP activity (MC3T3‐E1 cells [2]) | further results |
| --- | --- | --- | --- | --- | --- |
| Dihydrodaidzein sulfate | higher concentrations | high concentrations |  |  |  |
| O=c1c(-c2ccc(O)cc2)coc2cc(O)ccc12 [Daidzein] | significantly higher | high concentrations |  |  | AUC, CGJ treatment versus BS treatment [1]: significantly higher |
| O=c1c(-c2ccc(O)cc2)coc2cc(O)cc(O)c12 [Genistein] | higher concentrations; also recorded: significantly higher | high concentrations | detected |  | AUC(0–24h), CGJ administered versus BS administered [1]: significantly higher; bioavailability, CGJ‐treated compared to BS‐treated (unfermented soybean) [1]: enhances; AUC, CGJ treatment versus BS treatment [1]: significantly higher |
| Methyl caffeic acid | higher in BS‐treated |  |  |  |  |
| COc1cc2c(=O)c(-c3ccc(O)cc3)coc2cc1O [Glycitein] |  |  | detected |  |  |
| COc1ccc(-c2coc3cc(O)ccc3c2=O)cc1 [Formononetin] | higher in BS‐treated |  |  | stimulated ALP activity |  |
| O=C(O)c1ccc(O)cc1 [4‐hydroxybenzoic acid, 4‐Hydroxybenzoic acid] | higher in BS‐treated |  |  |  |  |
| O=c1c(-c2ccc(O)cc2)coc2cc(O[C@@H]3O[C@H](CO)[C@@H](O)[C@H](O)[C@H]3O)ccc12 [Daidzin] |  |  | not detected |  |  |
| O=c1c(-c2ccc(OS(=O)(=O)O)cc2)coc2cc(O)cc(O)c12 [Genistein 4′‐sulfate] | higher concentrations | high concentrations |  | stimulated ALP activity | AUC(0–24h), CGJ administered versus BS administered [1]: significantly higher; osteoblastogenesis (MC3T3‐E1 cells [2]): promote osteoblastogenesis; mineralization, calcium deposition by ARS staining (MC3T3‐E1 cells [3]): Extensive calcium deposition; osteoclast formation (RAW 264.7 cells): inhibit osteoclast formation |
| O=c1c(-c2ccc(O)cc2)coc2cc(O[C@@H]3O[C@H](CO)[C@@H](O)[C@H](O)[C@H]3O)cc(O)c12 [Genistin] |  |  | not detected |  |  |
| O=C(O)[C@H]1O[C@@H](Oc2ccc3c(c2)OC[C@H](c2ccc(O)cc2)C3)[C@H](O)[C@@H](O)[C@@H]1O [Equol 7‐glucuronide] | higher concentrations | high concentrations |  | stimulated ALP activity | bioavailability, CGJ‐treated compared to BS‐treated (unfermented soybean) [1]: enhances; also recorded: higher bioavailability; osteoblastogenesis (MC3T3‐E1 cells [2]): promote osteoblastogenesis; mineralization, calcium deposition by ARS staining (MC3T3‐E1 cells [3]): Extensive calcium deposition; osteoclast formation (RAW 264.7 cells): inhibit osteoclast formation |
| O=C(O)/C=C/c1ccc(O)c(O)c1 [Caffeic acid] | higher in BS‐treated |  |  | stimulated ALP activity | mineralization, calcium deposition by ARS staining (MC3T3‐E1 cells [3]): Extensive calcium deposition |
